The results in this text go back to ChEMBL document CHEMBL4513216, “Probing the Open Global Health Chemical Diversity Library for Multistage-Active Starting Points for Next-Generation Antimalarials” (ACS Infect Dis, 2020).

The data set can be described thus: Toxicity liver stage against HepG2, at 10uM. It counts as cell-based. The arrangement: test concentration 10 uM, cell line HepG2-A16-CD81EGFP. Conditions: human, HepG2-A16-CD81EGFP cells; read-out: INHIBITION
The method in brief:
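Uninfected HepG2-A16-CD81EGFP cells, 3 × 10^3 per well, 1536-well, plated on prespotted compound at 10 μM final, parasite-free screening media added to match infected plates; puromycin 10 μM positive, DMSO 0.5% negative; run in parallel with 48 h PbLuc assay at 37 °C, 5% CO2; viability by CellTiter-Glo luminescence, normalized to controls.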
As to `CC[C@H]1CN2CC[C@H]1C[C@@H]2CNCc1ccc2c(c1)OCO2`, the cytotoxicity at 10 µM was -5.9%.

Turning to `COC1CCN(C(=O)CC(C)(C)C)CC(=O)N(C)c2ccccc21` (stereo unspecified), the cytotoxicity at 10 µM came out at 2.44%.

For `O=C(CCc1nc2cc(Br)cnc2[nH]1)NCCN1CCOCC1`, the cytotoxicity at 10 µM came out at 5.08%.

Consider `O=S(=O)(Cc1ccc(F)cc1)N1CCN(CC(O)C2CC2)CC1` (stereo unspecified), for which the cytotoxicity at 10 µM turned out to be 4.77%.

As to `Cn1nc(CNC(=O)c2ccc3nsnc3c2)c2c1CCOC2`, the cytotoxicity at 10 µM came to 6.53%.

In the case of `OCc1cnc(Nc2ccccc2)nc1`, the cytotoxicity at 10 µM turned out to be 11.3%.

Turning to `CN(C)C(=O)N1CCC(C2C(=O)Nc3ccccc32)CC1` (stereo unspecified), the cytotoxicity at 10 µM came out at 11.9%.

With `COCC(=O)N1CCC2(CC1)NC(=O)[C@H]1CN(C(=O)N(C)C)C[C@H]12`, the cytotoxicity at 10 µM amounted to 7%.

With `Cc1cccc(CN2C(=O)CCC23CCN(C(=O)c2ccco2)CC3)c1`, the cytotoxicity at 10 µM was 6.09%.

Regarding `FC1(F)CCNCC12CCN(c1ncccn1)C2` (stereo unspecified), the cytotoxicity at 10 µM is 6.65%.

In the case of `CCOC(=O)N1CCN(C(=O)c2snnc2-c2ccccc2)CC1`, the cytotoxicity at 10 µM came to 0.847%.

Consider `CCCNC(=O)Cn1nc(C(C)C)c2cnn(C(C)(C)C)c2c1=O`, for which the cytotoxicity at 10 µM is -20%.

As to `Cc1nn(C)c(C)c1CN(C)c1nc(C2CC2)nc2c(C)nn(C)c12`, the cytotoxicity at 10 µM was determined as 3.98%.

For `Cn1cc(C2=NOC(C(=O)NC3(c4ccccc4)CCCC3)C2)cn1` (stereo unspecified), the cytotoxicity at 10 µM is -0.34%.

`Cc1cnc(C2(C)CCN(Cc3cscn3)CC2)s1`: the cytotoxicity at 10 µM is -22.5%.

As to `Cc1nn(C)c(C)c1-c1cnc(C2CCCN(S(C)(=O)=O)C2)cn1` (stereo unspecified), the cytotoxicity at 10 µM was -11.3%.

Turning to `CN(C)C(=O)C1CCc2nnc(C(C)(C)C)n21` (stereo unspecified), the cytotoxicity at 10 µM came out at 3.13%.

With `O=C(NC(CC(F)(F)F)c1ccc(Cl)cc1)c1nc(=O)[nH][nH]1` (stereo unspecified), the cytotoxicity at 10 µM is -5.11%.

Consider `CC(C#N)CN(C)C(=O)CCNC(=O)C(C)(C)C` (stereo unspecified), for which the cytotoxicity at 10 µM worked out at 0.843%.

On to `CCC1COCCN1C(=O)CNC(=O)c1ccc2c(c1)CCC2` (stereo unspecified), for which the cytotoxicity at 10 µM came out at 8.08%.

As to `CCN(CC)CCCC(C)NC(=O)c1cccnc1-n1cccn1` (stereo unspecified), the cytotoxicity at 10 µM is -0.595%.

Regarding `O=C(NCc1ccccc1Cn1ccnc1)N1CCSCC1`, the cytotoxicity at 10 µM stood at 3.9%.

Turning to `CC(C)C(=O)Nc1cc(C(C)(C)C)nn1-c1ccccn1`, the cytotoxicity at 10 µM is -4.1%.

As to `Cc1n[nH]c(C2CN(CC(=O)NCc3sccc3C)CCO2)n1` (stereo unspecified), the cytotoxicity at 10 µM is -4.75%.

On to `CCc1nnc2n1CCN(C(=O)c1ccc3cc[nH]c3c1)C2`, for which the cytotoxicity at 10 µM was -6.43%.

On to `Cc1nn(C)c(C)c1NC(=O)CN1CCCC1c1noc(C(C)C)n1` (stereo unspecified), for which the cytotoxicity at 10 µM was -1.08%.

In the case of `CC(NC(=O)CCCOc1cccc(F)c1)c1ccncc1` (stereo unspecified), the cytotoxicity at 10 µM is -3.6%.

Regarding `CN(Cc1ncnn1C)c1ccnc(Cc2ccccc2)n1`, the cytotoxicity at 10 µM is -1.92%.

With `Cc1ccccc1CN1CCCN(C(=O)c2ccn(C)c(=O)c2)CC1`, the cytotoxicity at 10 µM was 1.62%.

For the compound `CCc1cccc(NC(=O)CNc2ccccc2OCCC(=O)OC)c1`, the cytotoxicity at 10 µM amounted to 7.53%.

`CS(=O)(=O)CCCC(=O)N1CCN(CC2CC2)c2ccccc21`: the cytotoxicity at 10 µM is -3.2%.

`CCC(CC)CS(=O)(=O)NC(=O)C1CCCC1`: the cytotoxicity at 10 µM is -13.3%.

As for `CNC(=O)c1cccc(NC(=O)CN2CCCN(S(C)(=O)=O)CC2)c1`, the cytotoxicity at 10 µM was 3.56%.

Regarding `CN(CC1CCOCC1)C(=O)NCCCN1CCCCC1`, the cytotoxicity at 10 µM turned out to be 0.105%.

Regarding `COc1ccccc1C(C)Nc1ncc(C(N)=O)cc1Cl` (stereo unspecified), the cytotoxicity at 10 µM came to 8.74%.

`COc1ccc(NC(=O)N2CCN(c3ncccn3)CC2)cn1`: the cytotoxicity at 10 µM worked out at 1%.

As to `CN(Cc1cnn(C)c1)C(=O)Cn1c(CS(C)(=O)=O)nc2ccccc21`, the cytotoxicity at 10 µM was 1.05%.

In the case of `O=C(c1cscn1)N1CCc2ncnc(-c3ccncc3)c2CC1`, the cytotoxicity at 10 µM was -4.71%.

With `Cc1nc(C(C)C)sc1C(=O)N1CCN(C2CN3CCC2CC3)CC1` (stereo unspecified), the cytotoxicity at 10 µM is 3.79%.

As for `CC(C)Oc1ccc(CN2CCN3CCN(C)CC3C2)cc1CO` (stereo unspecified), the cytotoxicity at 10 µM was -3.42%.

For `CNCCCNC1CCN(c2ccc(-n3ccnc3)cc2)CC1`, the cytotoxicity at 10 µM is -3.03%.

Turning to `CCn1c(C2CCCNC2)nn(CCn2cncn2)c1=O` (stereo unspecified), the cytotoxicity at 10 µM was -18.1%.

Take `Cc1c[nH]c(CN2CCN(C)C3(CCC(=O)N(CC4CC4)CC3)C2)n1` (stereo unspecified): the cytotoxicity at 10 µM was -5.54%.

For `COC[C@H]1CCC[C@H]1Nc1ncnc2c1CCNCC2`, the cytotoxicity at 10 µM is -11.2%.

As to `CSCCC(=O)N1CCC(c2nccn2Cc2cscn2)CC1`, the cytotoxicity at 10 µM was determined as 1.41%.

With `Cc1ccc(C(C(=O)NCCc2nc(C)cc(C)n2)N(C)C)cc1` (stereo unspecified), the cytotoxicity at 10 µM is -1.3%.

Regarding `CSCCC1CC(=O)Nc2cc(O)c(C)cc21` (stereo unspecified), the cytotoxicity at 10 µM was 1.97%.

Regarding `CC(C)=CCN1CCN(C(=O)c2cc(C(C)C)no2)[C@H]2CS(=O)(=O)C[C@H]21`, the cytotoxicity at 10 µM is -7.86%.

`CC(C1CCN(Cc2ccc(N(C)C)nc2)CC1)N(C)C` (stereo unspecified): the cytotoxicity at 10 µM was -1.75%.

As for `C/C=C(\C)CN1C[C@H](NC(=O)c2cnc(O)cn2)C[C@H]1C(=O)NCC`, the cytotoxicity at 10 µM came out at 7.31%.

As to `CN1CCCN(C[C@@H]2CN(C(=O)CC3CCC3)C[C@@H]2CO)CC1`, the cytotoxicity at 10 µM is -9.11%.

For the compound `Cc1cc2nc(C(C)C)cc(N[C@H](C(N)=O)C(C)C)n2n1`, the cytotoxicity at 10 µM was -1.66%.

Take `CCOCCOc1ccccc1C(=O)N1CCCC(c2ncc[nH]2)C1` (stereo unspecified): the cytotoxicity at 10 µM is -14.2%.

In the case of `Cc1cc(C)n(CC2CCCN2C(=O)c2cn[nH]c2C)n1` (stereo unspecified), the cytotoxicity at 10 µM is -11.6%.

Take `C1CC(c2nnc(CN3CCCC3c3noc(C4CC4)n3)o2)C1` (stereo unspecified): the cytotoxicity at 10 µM was -7.77%.

With `CC(C)c1nc2c(n1C)CCN(Cc1nc(-c3cccnc3)no1)C2`, the cytotoxicity at 10 µM is -1.43%.

Consider `COc1c(CNCCNC(=O)c2ccccc2F)c(C)nn1C`, for which the cytotoxicity at 10 µM is -0.644%.

Regarding `CCCNC(=O)NC(=O)CNC(C)(C)c1ccc2c(c1)OCO2`, the cytotoxicity at 10 µM was -12.7%.

For `CC1COCCN1Cc1nc(-c2ccsc2)no1` (stereo unspecified), the cytotoxicity at 10 µM was -17.8%.

Regarding `Cc1ccc(-c2cc(C(=O)NCCN3CCCS3(=O)=O)[nH]n2)o1`, the cytotoxicity at 10 µM was -7.98%.

For `Cc1nc(CN2CCCC(NCCCc3ccccc3)C2)no1` (stereo unspecified), the cytotoxicity at 10 µM is -3.9%.

In the case of `Cc1cccc(NC2CCN(C(=O)Nc3cc(F)ccc3F)CC2)n1`, the cytotoxicity at 10 µM was -10.7%.

For the compound `Cc1noc2ncc(C(=O)N3CCCC3c3ccsc3)cc12` (stereo unspecified), the cytotoxicity at 10 µM is -10.4%.

Take `CN(C)c1cc(CNC(=O)c2c(F)cccc2F)ccn1`: the cytotoxicity at 10 µM is -18.1%.

Regarding `CC(C)c1cnc(CN(C)C2CCN(CCCc3cnn(C)c3)C2)o1` (stereo unspecified), the cytotoxicity at 10 µM is -13.3%.

Take `CCc1ncc2c(n1)CN(CC(=O)Nc1cc(C)on1)CC2`: the cytotoxicity at 10 µM was determined as 0.049%.

For `COc1cccc(CN2CCCC(c3cc(C(N)=O)[nH]n3)C2)c1` (stereo unspecified), the cytotoxicity at 10 µM was -1.67%.

For `Cn1nc2c(cc1=O)CN(Cc1nc(-c3ccco3)no1)CC2`, the cytotoxicity at 10 µM was determined as 1.22%.

For the compound `O=C(NCCc1ccc(I)s1)N1CCC1`, the cytotoxicity at 10 µM is -11.1%.

On to `Cc1cnn(CC(C)NCc2nc(-c3ccsc3)oc2C)c1` (stereo unspecified), for which the cytotoxicity at 10 µM is -2.6%.

Turning to `CN(C)CCN1CCN(C(=O)c2ccn(C)c(=O)c2)CC1`, the cytotoxicity at 10 µM is -4.14%.

As to `Cc1ccc(S(=O)(=O)NC(=O)CCC2CCCO2)cc1` (stereo unspecified), the cytotoxicity at 10 µM was -15.7%.

Regarding `COC(=O)c1cc(C(=O)N2CCCCCC2)n(-c2ccccc2)n1`, the cytotoxicity at 10 µM is -5.33%.

As for `OC(CN1CCN(Cc2nnc(C3CC3)o2)CC1)c1ccccc1` (stereo unspecified), the cytotoxicity at 10 µM was -6.82%.

As for `Fc1cccc(-n2ccc(CN3CCCCC3Cn3cncn3)n2)c1` (stereo unspecified), the cytotoxicity at 10 µM was -3.81%.

With `Cc1cc(C)n(CC2CCCN2CC(=O)NC2CCOCC2)n1` (stereo unspecified), the cytotoxicity at 10 µM was -5.23%.

Take `Cc1cc(C2CCCN2Cc2cc(=O)n(C)c(=O)n2C)on1` (stereo unspecified): the cytotoxicity at 10 µM is -4.72%.

As to `CC(NCc1ccc(OCC(N)=O)cc1)c1ccc(Cl)c(Cl)c1` (stereo unspecified), the cytotoxicity at 10 µM was -5.25%.

`Cc1cncc(C(=O)N2C[C@@H]3CN(S(C)(=O)=O)CCO[C@@H]3C2)c1`: the cytotoxicity at 10 µM is -4.87%.

For the compound `CN1CC(=O)N(c2ccccc2)CC12CCN(C(=O)c1ccnnc1)C2` (stereo unspecified), the cytotoxicity at 10 µM is 3.39%.

`c1ccc(CN2CCC3(CC2)CN(c2ccccn2)CCO3)nc1`: the cytotoxicity at 10 µM was -6.38%.

Turning to `Cc1cccc(CN2CC[C@@H]3[C@@H]2CCN3C(=O)c2ccno2)n1`, the cytotoxicity at 10 µM is -18.2%.

With `Cn1cc(C2CC(=O)NC23CCN(C(=O)Cc2ccccn2)CC3)cn1` (stereo unspecified), the cytotoxicity at 10 µM was 5.06%.

Turning to `O=C(O)[C@]12CCCN(Cc3cccs3)C[C@H]1CN(c1ncccn1)C2`, the cytotoxicity at 10 µM turned out to be 7.58%.

Regarding `CN1CCC2(COCc3cnc(-c4ccccc4)nc32)C1` (stereo unspecified), the cytotoxicity at 10 µM is -1.5%.

Turning to `CCn1ncc2c1C(COC)CN(c1ncc(F)cn1)C2` (stereo unspecified), the cytotoxicity at 10 µM was found to be 14.6%.

For the compound `CCS(=O)(=O)N1CC[C@H]2C(=O)N(Cc3cccnc3)CCO[C@H]2C1`, the cytotoxicity at 10 µM is -80.4%.

For `O=C1CC2(CCN(CC3CC3)C2)CN1c1cccnc1` (stereo unspecified), the cytotoxicity at 10 µM was -1.18%.

For the compound `O=C(C1CN(CC2CC2)CC12CCOCC2)N1CCOCC1` (stereo unspecified), the cytotoxicity at 10 µM turned out to be 6.07%.

For the compound `CN1C(=O)CC(c2ccccc2)C12CCN(CC1CCOCC1)CC2` (stereo unspecified), the cytotoxicity at 10 µM was 1.02%.

Take `CCC(=O)N1CCC2(CCN(Cc3cccc(F)c3)CC2)CC1`: the cytotoxicity at 10 µM is -4.82%.

Turning to `CN1CCN(C(=O)[C@H]2C[C@H]3[C@H](CCN3Cc3cccs3)O2)CC1`, the cytotoxicity at 10 µM is -7.64%.

Take `O=C(CCc1cccnc1)N1CCC2(CCN(CC3CCCC3)C2)C1` (stereo unspecified): the cytotoxicity at 10 µM worked out at 3.82%.

As to `CC(=O)N1C[C@H]2CC[C@@H](C1)N(S(=O)(=O)c1ccccc1Cl)C2`, the cytotoxicity at 10 µM was -4%.

Regarding `CS(=O)(=O)N1C[C@H]2CC[C@@H](C1)N(CCC(=O)NCc1ccccc1F)C2`, the cytotoxicity at 10 µM is -11%.

`CC(C)CNC(=O)N1C[C@@H]2C[C@H](C(=O)NCc3ccccc3)[C@H](C1)O2`: the cytotoxicity at 10 µM is -0.924%.
